Reference: article PMC6690761 (Bioorganic & medicinal chemistry letters, 2019)

Target: T1, murine PDS (Mus musculus, UniProt Q9R155)
T1 sequence (Q9R155 1-780): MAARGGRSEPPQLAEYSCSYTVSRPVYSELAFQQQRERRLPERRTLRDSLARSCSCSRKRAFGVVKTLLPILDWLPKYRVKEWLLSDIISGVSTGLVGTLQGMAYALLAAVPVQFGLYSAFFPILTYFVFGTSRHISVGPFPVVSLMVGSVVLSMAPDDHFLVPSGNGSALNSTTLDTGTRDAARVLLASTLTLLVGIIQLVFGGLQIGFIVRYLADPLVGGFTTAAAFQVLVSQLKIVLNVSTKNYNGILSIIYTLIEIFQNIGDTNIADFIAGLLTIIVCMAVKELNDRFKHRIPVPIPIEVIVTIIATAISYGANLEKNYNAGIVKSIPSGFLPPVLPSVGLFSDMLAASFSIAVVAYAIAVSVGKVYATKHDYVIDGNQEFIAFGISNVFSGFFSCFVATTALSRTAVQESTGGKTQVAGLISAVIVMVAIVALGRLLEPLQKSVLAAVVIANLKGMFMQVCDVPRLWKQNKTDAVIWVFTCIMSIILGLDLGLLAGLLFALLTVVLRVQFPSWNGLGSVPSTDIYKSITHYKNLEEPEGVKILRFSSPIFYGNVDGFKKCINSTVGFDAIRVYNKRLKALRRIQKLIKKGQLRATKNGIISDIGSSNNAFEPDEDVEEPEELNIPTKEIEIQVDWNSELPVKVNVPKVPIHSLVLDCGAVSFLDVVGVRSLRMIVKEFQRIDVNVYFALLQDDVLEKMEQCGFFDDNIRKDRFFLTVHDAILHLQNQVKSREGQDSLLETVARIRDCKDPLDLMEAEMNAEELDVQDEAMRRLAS
Test: functional cell-based assay of PDS-mediated Cl-/I- exchange
Details: Fischer rat thyroid cells expressing murine PDS
In short: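 Fischer rat thyroid cells stably co-expressing murine pendrin and the halide-sensitive fluorescent protein EYFP-H148Q/I152L/F46L. Pendrin-mediated Cl–/I– exchange is followed through this halide-sensing fluorescent reporter. Inhibition is reported as IC50.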

SMILES	PDS inhibition activity (in words)
Cn1nc(C(=O)O)c2c1CCN(C(=O)Nc1ccc(Cl)cc1)C2 [Compound 21]	minimal PDS inhibition activity
CCOC(=O)c1nn(C)c2c1CN(C(=O)Nc1ccc(Cl)cc1)CC2 [Compound 20]	minimal PDS inhibition activity
